APJ ag – APJ receptor agonism; CHO-K1 APJ PathHunter beta-arrestin, luminescence; 0% DMSO wells, 100% apelin; activation, % at 20 µM; P35414; AID 2520; hit rate 0.11% among 330,000;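 active = activation more than six SD over the plate average, tested at 20 µM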;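 also: 0% = DMSO alone and 100% = apelin-13 at 10 nM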
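Incubation: overnight seeding, 90 min compound at 25 °C, 1 h detection; test system: PathHunter CHO-K1 APJ (AGTRL-1) beta-arrestin reporter cells; amount: 1000 cells/well; doses: one dose, 20 µM compound, 1% DMSO; measured by: beta-gal luminescence; measure: agonist-driven arrestin binding to APJ; benchmarks: negative DMSO alone, positive Apelin-13 at 10 nM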
EBI2 block – EBI2 (human) antagonism | P32249 | EBI2 beta-arrestin recruitment, luminescence, 7a,25-OHC stimulated | inhibition, % at 5 µM | hit rate 0.81% among 360,000; in the data active = inhibition above about 38%;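 also: enzyme fragment complementation signal reports receptor beta-arrestin coupling in cells; 0% = agonist plus DMSO wells and 100% = wells without agonist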
APJ antag – antagonists of human APJ apelin receptor; inhibition, % at 20 µM; hit rate 0.32% among 330,000; P35414; CHO-K1 APJ beta-arrestin complementation, luminescence; AID 2521;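 active = inhibition above about 40% at 20 µM, limit read from the data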;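 also: cells challenged with 10 nM apelin-13 agonist together with compound; plate controls were apelin-13 plus DMSO wells for no effect and DMSO wells lacking apelin-13 for full effect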
CCR6 antag – CCR6 (human) receptor antagonism; P51684; CHO-K1 CCR6 PathHunter beta-arrestin, luminescence, CCL20-stimulated; inhibition, % at 20 µM; hit rate 0.49% among 340,000; AID 493098;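 active = compounds whose inhibition of the agonist-driven luminescence signal at 20 µM reaches about 50%, limit read from the data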;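 also: cells stimulated with CCL20 at 14 nM final; plate controls were DMSO with CCL20 for no effect and DMSO without agonist for full effect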
Target sequence (P51684 whole entry, looked up): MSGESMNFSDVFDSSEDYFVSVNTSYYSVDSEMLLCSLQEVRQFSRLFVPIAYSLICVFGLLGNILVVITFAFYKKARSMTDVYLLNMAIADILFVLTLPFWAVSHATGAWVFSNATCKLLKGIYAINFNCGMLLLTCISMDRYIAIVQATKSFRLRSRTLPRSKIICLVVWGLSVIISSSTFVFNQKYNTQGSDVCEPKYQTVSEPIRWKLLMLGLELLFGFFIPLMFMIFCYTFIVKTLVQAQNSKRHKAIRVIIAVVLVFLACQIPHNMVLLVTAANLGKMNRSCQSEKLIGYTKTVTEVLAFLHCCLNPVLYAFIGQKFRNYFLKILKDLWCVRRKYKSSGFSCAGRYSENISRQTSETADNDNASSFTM
CXCR6 inh – inhibitors of human CXCR6 receptor; O00574; CHO-K1 PathHunter CXCR6 beta-arrestin, luminescence; inhibition, % at 20 µM; hit rate 0.36% among 360,000; in the data active = inhibition above about 34%, passing the limit was not always enough;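 also: antagonist mode with CXCL16 agonist at 10 nM final; 0% = 10 nM CXCL16 with DMSO and 100% = unstimulated wells without agonist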
EBI2 conf – EBI2 (human) antagonism, single concentration confirmation; AID 651997; EBI2 beta-arrestin luminescence, 7a,25-OHC antagonism; hit rate 29% among 2,400; inhibition, % at 5 µM; shares compounds with EBI2 block;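 active = inhibition of at least 50%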
EBI2 ag – EBI2 agonism counter-screen; activation, % at 5 µM; AID 652000; shares compounds with EBI2 block; EBI2-expressing cells, agonist mode, luminescence, 60 min; 0% vehicle, 100% 7α,25-dihydroxycholesterol control; 2,400 tested, under 10 active;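 active = activation of at least 50%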
bGal counter – counter-screen for EBI2 antagonists: E. coli beta-galactosidase inhibition | inhibition, % at 5 µM | purified beta-galactosidase, luminescent Galacton Star, 15 min | hit rate 1% among 2,400 | shares compounds with EBI2 block;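 active = replicate-average signal at least 3 plate SD below neutral wells, shown as high inhibition, flagging enzyme-inhibiting false positives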;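 also: 0% = DMSO wells with enzyme and 100% = wells lacking enzyme; higher means stronger loss of beta-gal luminescence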
Active calls of the source: *. A selection: hits, their analogues and other compounds. The true share with any hit is near 1.5%.

Screening O=C1CC(C(=O)N2CCN(S(=O)(=O)c3cccc(F)c3)CC2)CN1Cc1ccccc1Cl (centres undefined) returned APJ ag -2.7, EBI2 block 61.7*, APJ antag 15.5, CCR6 antag -4.6, CXCR6 inh 1.4, EBI2 conf 32.8, EBI2 ag -1.8 and bGal counter -6.7.
Screening Cc1occc1-c1nnc(SCC(=O)NCCc2ccccc2)n1Cc1ccccc1 returned APJ ag -2.4, EBI2 block 89.9*, APJ antag -3.0, CCR6 antag 7.4, CXCR6 inh 6.9, EBI2 conf 78.1*, EBI2 ag 0.5 and bGal counter 5.5.
`O=C(NNC(=O)C1CC(c2cccnc2)=NO1)Nc1ccccc1F` (centres undefined) gave APJ ag -2.8, EBI2 block -9.6, APJ antag -25.1, CCR6 antag -1.6 and CXCR6 inh -1.1.
For CNC(=S)N/N=C/c1ccccc1Cl the results were APJ ag -0.8, EBI2 block -3.2, APJ antag 4.2, CCR6 antag 13.2 and CXCR6 inh 7.3.
`COc1cc(C(=O)NCCOc2ccc(Cl)cc2)ccc1OCc1c(C)noc1C` gave APJ ag 2.8, EBI2 block 71.9*, APJ antag 2.9, CCR6 antag 8.2, CXCR6 inh 7.7, EBI2 conf 56.0*, EBI2 ag 0.2 and bGal counter -2.6.
Screening C=CCN(Cc1cc(OC)ccc1OC)C(=O)c1cc2ccc(OC)cc2[nH]1 returned APJ ag 0.2, EBI2 block -3.3, APJ antag 1.2, CCR6 antag 16.3 and CXCR6 inh -11.0.
`COc1cc(C=C2C(=O)c3ccccc3C2=O)cc(OC)c1OC` gave APJ ag -1.8, EBI2 block -9.7, APJ antag 16.7, CCR6 antag 7.3 and CXCR6 inh 19.6.
`CCOC(=O)N1CCN(C(=O)COc2ccc(Cl)cc2)CC1` gave APJ ag 3.2, EBI2 block 83.4*, APJ antag 12.2, CCR6 antag 1.9, CXCR6 inh 0.6, EBI2 conf 55.2*, EBI2 ag -0.8 and bGal counter -13.9.
CCSc1nnc(NC(=O)CCNC(=O)c2ccccc2Cl)s1 was read as APJ ag -1.1, EBI2 block -3.8, APJ antag -13.0, CCR6 antag -12.0 and CXCR6 inh -0.1.
For COc1ccc2c(C)c(C(=O)N3CCN(Cc4ccccc4)CC3)oc2c1 the results were APJ ag -1.1, EBI2 block 44.9*, APJ antag -3.4, CCR6 antag 18.6, CXCR6 inh -3.4, EBI2 conf 15.0, EBI2 ag 0.3 and bGal counter 7.3.
COc1ccc(S(=O)(=O)NCC2CCC(C(=O)NCc3ccc(F)cc3)CC2)cc1 (centres undefined) was read as APJ ag 0.4, EBI2 block 20.5, APJ antag -3.9, CCR6 antag -4.6 and CXCR6 inh -7.0.
Screening O=C(CN1C2CCCC1CC(NC(=O)c1ccco1)C2)Nc1ccccc1 (centres undefined) returned APJ ag -2.9, EBI2 block -11.3, APJ antag 19.5, CCR6 antag -2.4 and CXCR6 inh 1.1.
Cc1ccc(NC(=O)c2ccc(OCc3c(C)noc3C)cc2)cc1C was read as APJ ag -2.7, EBI2 block 53.0*, APJ antag -4.8, CCR6 antag 4.9, CXCR6 inh -15.9, EBI2 conf 29.4, EBI2 ag 0.4 and bGal counter -1.2.
`Cc1ccc(Oc2cnc3ccccc3n2)cc1` gave APJ ag 0.2, EBI2 block -15.7, APJ antag -4.6, CCR6 antag 1.7 and CXCR6 inh 7.9.
`COc1ccc(-c2cn(Cc3cccc(OC)c3)nn2)cc1` gave APJ ag -3.5, EBI2 block 43.2*, APJ antag 2.8, CCR6 antag 4.6, CXCR6 inh -1.5, EBI2 conf 22.4, EBI2 ag 1.2 and bGal counter 1.8.
`CN1CCN(C(=O)c2cc3sc4ccccc4c3s2)CC1` gave APJ ag -3.9, EBI2 block 95.4*, APJ antag -12.2, CCR6 antag 12.9, CXCR6 inh 1.7, EBI2 conf 70.4*, EBI2 ag -0.9 and bGal counter -12.5.
COc1ccc(CN(Cc2ccc(OC)cc2)S(=O)(=O)c2ccc(-n3cnnn3)c(C)c2)cc1 was read as APJ ag 0.2, EBI2 block 45.0*, APJ antag 1.0, CCR6 antag 12.9, CXCR6 inh 5.6, EBI2 conf 5.6, EBI2 ag -1.8 and bGal counter -13.4.
Screening CN(C)c1ccc(-c2noc(C3CCN(C(=O)Nc4ccc(Cl)cc4)CC3)n2)cc1 returned APJ ag -3.7, EBI2 block 81.9*, APJ antag -4.9, CCR6 antag -0.1, CXCR6 inh 9.4, EBI2 conf 57.4*, EBI2 ag 0.4 and bGal counter 3.5.
For CCCn1c(SCC(=O)N2CCN(CC)CC2)nc2c1c(=O)n(C)c(=O)n2C the results were APJ ag -2.6, EBI2 block -7.2, APJ antag 22.2, CCR6 antag 0.3 and CXCR6 inh -1.9.
`C=Cc1ccc(C2=CC(=O)C[C@H](c3ccc(OC)cc3)C2)cc1` gave APJ ag -3.2, EBI2 block 77.1*, APJ antag -26.4, CCR6 antag 13.9, CXCR6 inh -4.8, EBI2 conf 53.9*, EBI2 ag 0.2 and bGal counter 12.1.
For COc1ccccc1-c1cc2c(c3c1ccn3C)C1CCC2C1 (centres undefined) the results were EBI2 block 16.6 and CXCR6 inh -5.0.
`COc1ccc(OCC(=O)N/N=C(\C)c2ccc(-n3ccnc3)cc2)cc1` gave APJ ag -1.4, EBI2 block -6.6, APJ antag -7.7, CCR6 antag -18.4 and CXCR6 inh -2.9.
`CCOC(=O)/C(C#N)=C/c1c(Oc2cc(C)cc(C)c2)nc2ccccn2c1=O` gave APJ ag -1.2, EBI2 block 50.5*, APJ antag -1.8, CCR6 antag 12.0, CXCR6 inh 4.7, EBI2 conf 34.2, EBI2 ag 0.8 and bGal counter 1.6.
`O=C(Nc1ccc(S(=O)(=O)Nc2nccs2)cc1)c1c(F)c(F)c(F)c(F)c1F` gave APJ ag 8.0, EBI2 block 14.5, APJ antag 3.8, CCR6 antag 8.1 and CXCR6 inh -4.8.
Screening Cn1c(C(=O)N2CCN(c3ccccc3)CC2)cc2cc(Cl)ccc21 returned APJ ag 0.4, EBI2 block 44.2*, APJ antag -17.6, CCR6 antag 1.0, CXCR6 inh 5.6, EBI2 conf 38.0, EBI2 ag 0.3 and bGal counter -4.3.
